Data as given in ChEMBL document CHEMBL1122720, “Synthesis and neuroleptic activity of N-[(1-ethyl-2-pyrrolidinyl)methyl]-2-methoxy-5-sulfonamidobenzamide s” (J Med Chem, 1984).

How the values were obtained:
Canis familiaris = assay: Inhibition of apomorphine induced emesis in dogs following p.o. administration.; format: functional; details: Canis lupus familiaris, po
Procedure, shortened: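 Dogs were fasted and dosed 1 h before apomorphine 0.1 mg/kg s.c. Vomits within 30 min were counted and compared with the same dog's count 2 weeks earlier. ED50 was found by the up-and-down method.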

Mus musculus = assay: Inhibition of apomorphine induced climbing in mice following p.o. administration.; format: functional; details: po
Procedure, shortened: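 Mice in two to three groups of 10 got the drug orally as a gum arabic suspension, then apomorphine 1 mg/kg s.c. 60 min later. Each mouse was caged in wire mesh and watched for 3 min from 20 min after apomorphine for wall-climbing, judged against a control group. ED50 (mg/kg) came from regression analysis.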

[1] = Toxicity in mice following p.o. administration.; format: organism-based; details: mouse, in vivo, po
Procedure, shortened: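 Groups of 10 mice received the drug orally. Deaths were scored on day 7 after dosing, and LD50 (mg/kg) was obtained by graphical interpolation.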

`CCN1CCCC1CNC(=O)c1cc(N(C)S(=O)(=O)N(C)C)c(Cl)cc1OC` (stereo unspecified) showed an ED50 (Canis familiaris) of 0.1 mg/kg, an ED50 (Mus musculus) of 31.8 mg/kg and an LD50 [1] of 750 mg/kg.
`CCN1CCCC1CNC(=O)c1cc(NS(C)(=O)=O)ccc1OC` (stereo unspecified) gave an ED50 (Canis familiaris) of 2 mg/kg, an ED50 (Mus musculus) greater than 50 mg/kg and an LD50 [1] greater than 500 mg/kg.
With `CCN1CCCC1CNC(=O)c1cc(NS(C)(=O)=O)c(Cl)cc1OC` (stereo unspecified) the ED50 (Canis familiaris) was 0.1 mg/kg, the ED50 (Mus musculus) was 9.1 mg/kg and the LD50 [1] was greater than 1000 mg/kg.
Compound `CCN1CCCC1CNC(=O)c1cc(N(C)S(N)(=O)=O)c(C)cc1OC` (stereo unspecified) has an ED50 (Canis familiaris) of 1 mg/kg, an ED50 (Mus musculus) greater than 50 mg/kg and an LD50 [1] greater than 1000 mg/kg.
`CCN1CCCC1CNC(=O)c1cc(N(C)S(C)(=O)=O)c(C)cc1OC` (stereo unspecified) gave an ED50 (Canis familiaris) of 1 mg/kg, an ED50 (Mus musculus) of 26.1 mg/kg and an LD50 [1] greater than 1000 mg/kg.
In the case of `CCN1CCCC1CNC(=O)c1cc(N(C)S(N)(=O)=O)ccc1OC` (stereo unspecified), the ED50 (Canis familiaris) is reported as 1 mg/kg, the ED50 (Mus musculus) is reported as greater than 50 mg/kg and the LD50 [1] is reported as greater than 1000 mg/kg.
With `CCN1CCCC1CNC(=O)c1cc(NS(N)(=O)=O)ccc1OC` (stereo unspecified) the ED50 (Canis familiaris) was 10 mg/kg, the ED50 (Mus musculus) was greater than 50 mg/kg and the LD50 [1] was greater than 1000 mg/kg.
With `CCN1CCCC1CNC(=O)c1cc(N(C)S(N)(=O)=O)c(Cl)cc1OC` (stereo unspecified) the ED50 (Canis familiaris) was 1 mg/kg, the ED50 (Mus musculus) was greater than 50 mg/kg and the LD50 [1] was greater than 1000 mg/kg.
`CCN1CCCC1CNC(=O)c1cc(NS(N)(=O)=O)c(C)cc1OC` (stereo unspecified) gave an ED50 (Canis familiaris) greater than 1 mg/kg, an ED50 (Mus musculus) greater than 50 mg/kg and an LD50 [1] greater than 1000 mg/kg.
With `CCN1CCCC1CNC(=O)c1cc(NS(N)(=O)=O)c(Cl)cc1OC` (stereo unspecified) the ED50 (Canis familiaris) was 1 mg/kg, the ED50 (Mus musculus) was greater than 50 mg/kg and the LD50 [1] was greater than 1000 mg/kg.
`CCN1CCCC1CNC(=O)c1cc(N(C)S(C)(=O)=O)ccc1OC` (stereo unspecified) gave an ED50 (Canis familiaris) of 0.17 mg/kg, an ED50 (Mus musculus) of 22.9 mg/kg and an LD50 [1] greater than 1000 mg/kg.
Work on `CCN1CCCC1CNC(=O)c1cc(NS(=O)(=O)N(C)C)c(C)cc1OC` (stereo unspecified) yielded an ED50 (Canis familiaris) of 0.05 mg/kg, an ED50 (Mus musculus) of 13.3 mg/kg and an LD50 [1] greater than 1000 mg/kg.
Work on `CCN1CCCC1CNC(=O)c1cc(NS(C)(=O)=O)c(C)cc1OC` (stereo unspecified) yielded an ED50 (Canis familiaris) of 1 mg/kg, an ED50 (Mus musculus) of 35.6 mg/kg and an LD50 [1] of 750 mg/kg.
With `CCN1CCCC1CNC(=O)c1cc(NS(=O)(=O)N(C)C)c(Cl)cc1OC` (stereo unspecified) the ED50 (Canis familiaris) was 0.05 mg/kg, the ED50 (Mus musculus) was 8.3 mg/kg and the LD50 [1] was greater than 1000 mg/kg.
`CCN1CCCC1CNC(=O)c1cc(N(C)S(=O)(=O)N(C)C)c(C)cc1OC` (stereo unspecified) showed an ED50 (Canis familiaris) of 1 mg/kg, an ED50 (Mus musculus) greater than 50 mg/kg and an LD50 [1] of 750 mg/kg.
In the case of `CCN1CCCC1CNC(=O)c1cc(N(C)S(=O)(=O)N(C)C)ccc1OC` (stereo unspecified), the ED50 (Canis familiaris) is reported as 1 mg/kg, the ED50 (Mus musculus) is reported as 36.2 mg/kg and the LD50 [1] is reported as 750 mg/kg.
For `CCN1CCCC1CNC(=O)c1cc(NS(=O)(=O)NC)ccc1OC` (stereo unspecified), the ED50 (Canis familiaris) was greater than 1 mg/kg, the ED50 (Mus musculus) was greater than 50 mg/kg and the LD50 [1] was greater than 1000 mg/kg.
Compound `CCN1CCCC1CNC(=O)c1cc(NS(=O)(=O)NC)c(C)cc1OC` (stereo unspecified) has an ED50 (Canis familiaris) greater than 1 mg/kg, an ED50 (Mus musculus) greater than 50 mg/kg and an LD50 [1] greater than 1000 mg/kg.
With `CCN1CCCC1CNC(=O)c1cc(NS(=O)(=O)NC)c(Cl)cc1OC` (stereo unspecified) the ED50 (Canis familiaris) was greater than 1 mg/kg, the ED50 (Mus musculus) was greater than 50 mg/kg and the LD50 [1] was greater than 1000 mg/kg.
In the case of `CCN1CCCC1CNC(=O)c1cc(NS(=O)(=O)N(C)C)ccc1OC` (stereo unspecified), the ED50 (Canis familiaris) is reported as 1 mg/kg, the ED50 (Mus musculus) is reported as greater than 50 mg/kg and the LD50 [1] is reported as 750 mg/kg.
`CCN1CCCC1CNC(=O)c1cc(N(C)S(C)(=O)=O)c(Cl)cc1OC` (stereo unspecified) showed an ED50 (Canis familiaris) of 0.1 mg/kg, an ED50 (Mus musculus) of 7.7 mg/kg and an LD50 [1] greater than 500 mg/kg.
Work on `CCN1CCCC1CNC(=O)c1cc(S(N)(=O)=O)ccc1OC` (stereo unspecified) [SULPIRIDE] yielded an ED50 (Canis familiaris) of 0.09 mg/kg, an ED50 (Mus musculus) of 174 mg/kg and an LD50 [1] greater than 3000 mg/kg.
